Results of several laboratories.
Each line is one published result; the experiments were not run side by side.
Target: cAMP-dependent protein kinase catalytic subunit alpha (PRKACA, Homo sapiens, UniProt P17612)

SMILES	effect on	action	technique	tested at	measurement	value
Cc1sc(C(=O)NC2COC2)cc1-n1cc(NC(=O)Nc2c(F)cccc2Cl)cn1	enzyme activity	inhibitor	–	10 µM	remaining activity	94.5%
Cn1c(=O)n(-c2ccc(C(C)(C)C#N)cc2)c2c3cc(-c4cnc5ccccc5c4)ccc3ncc21	enzyme activity	inhibitor	–	10 µM	remaining activity	82%
Cc1ccc(NC(=O)c2ccc(C)c(C(F)(F)F)c2)cc1C#Cc1nn(C2CCC(O)CC2)c2ncnc(N)c12 (stereo not drawn)	cell-free assay	inhibitor	–	10 µM	remaining signal	60%
CCN1CCC2(CC1)NC(=O)c1c(c3ccc(Cl)c(Cl)c3n1C)C2C#N (racemic)	thermal stability	–	DSF	10 µM	ΔTm	1.9 °C
O=C(Nc1cccnn1)N1CCC(=Cc2cccc(Oc3ccc(C(F)(F)F)cn3)c2)CC1	cell-free assay	–	competition with immobilised ligand	1 µM	remaining binding	100%
Cn1c2c(Cl)c(Cl)ccc2c2cn[nH]c(=O)c21	thermal stability	–	DSF	10 µM	ΔTm	0.6 °C
Nc1ncnc2occ(-c3ccc(NC(=O)Nc4cc(C(F)(F)F)ccc4F)cc3)c12	enzyme activity	inhibitor	–	20 µM	remaining activity	12%
CN(C)c1ncnc(-c2ccc3nc(Nc4cc(CN5CCN(C(=O)CC(F)(F)F)CC5)ccn4)[nH]c3c2)c1Cl	cell-free assay	–	competition with immobilised ligand	1 µM	remaining binding	100%
CCOc1cc(-c2nncn2C)ccc1Nc1ncc2cc(C)nc(NCC(C)(C)C)c2n1	enzyme activity	inhibitor	FRET	1 µM	inhibition	< 15%
N#CCCc1ccc2c(c1)-c1[nH]c3ccc([N+](=O)[O-])cc3c1CC(=O)N2	cell-free assay	–	–	0.5 µM	remaining signal	87.6%
Cc1cnn2ncc(-c3ccnc(N(C)C)n3)c2c1	cell-free assay	–	–	1 µM	remaining signal	100%
Cc1cc(-n2nc(Cc3cc(F)cc(C(F)(F)F)c3)nc2C)ccc1C(N)=O	cell-free assay	–	competition with immobilised ligand	1 µM	remaining binding	100%
N[C@@H]1CCN(c2nccc(-c3cnn4ncccc34)n2)C1	cell-free assay	–	–	1 µM	remaining signal	96%
Nc1nc(Nc2ccccc2)sc1C(=O)c1c(F)cccc1F	enzyme activity	inhibitor	–	10 µM	remaining activity	90%
CCCCN(CCCC)C(=O)CN1C[C@H](c2cc(OC)c3c(c2)OCO3)[C@@H](C(=O)O)[C@@H]1CC(C)(C)CCC	cell-free assay	–	competition with immobilised ligand	1 µM	remaining binding	100%
COc1cc2ncnc(Nc3ccc(Oc4ccccc4)cc3C)c2cc1OC	enzyme activity	inhibitor	–	1 µM	inhibition	3%
Cc1cnc(NC2CCOCC2)nc1-n1cnc(C(=O)NC(CN)c2cc(F)cc(Cl)c2)c1 (stereo not drawn)	enzyme activity	inhibitor	radiometric	1 µM	remaining activity	45%
COc1cc(Nc2cnc(C#N)c(O[C@H](C)CN(C)C)n2)ncc1-c1cnn(C)c1	enzyme activity	inhibitor	radiometric	10 µM	remaining activity	78%
Cc1ccc(C(=O)Nc2ccc(CN3CCN(C)CC3)c(C(F)(F)F)c2)cc1C#Cc1cnc2cccnn12	enzyme activity	inhibitor	–	23.5 nM	remaining activity	53%
Cn1c2c(c3ccc(Cl)c(Cl)c31)C(C#N)C1(CCCC1)NC2=O (stereo not drawn)	thermal stability	–	DSF	10 µM	ΔTm	-0.6 °C
Cc1cc(NC(=O)c2cccc3cc(-c4cccc5[nH]nc(N)c45)ccc23)ccc1F	enzyme activity	inhibitor	–	0.1 µM	activity vs control	100%

SMILES	effect on	action	technique	tested at	measurement	value
CN(c1ncccc1CNc1nc(Nc2ccc3c(c2)CC(=O)N3)ncc1C(F)(F)F)S(C)(=O)=O	enzyme activity	inhibitor	–	1 µM	inhibition	78.4%
Cc1ccc(Nc2nccc(N(C)c3ccc4c(C)n(C)nc4c3)n2)cc1S(N)(=O)=O	enzyme activity	inhibitor	–	10 µM	inhibition	19%
CNCc1ccccc1-c1csc([C@@H](C)Nc2nc(C)nc3cc(OC)c(OC)cc23)c1	cell-free assay	–	competition with immobilised ligand	1 µM	remaining binding	100%
CS(=O)(=O)Nc1cccc(-c2csc(NC(=O)CSc3nc4nccnc4c(=O)n3CCc3ccccc3)n2)c1	enzyme activity	inhibitor	–	10 µM	inhibition	5%
CN(C)C1CCN(CC#Cc2nn(C3CCCC3)c3nc(NCc4ccccc4)ncc23)C1 (stereo not drawn)	enzyme activity	inhibitor	FRET	0.1 µM	inhibition	3%
O=C(NS(=O)(=O)c1ccc(NCC2CCOCC2)c([N+](=O)[O-])c1)c1ccc(N2CCN(Cc3ccc(C(F)(F)F)cc3-c3ccc(Cl)cc3)CC2)cc1Oc1cnc2[nH]ccc2c1	cell-free assay	–	competition with immobilised ligand	1 µM	remaining binding	76%
Cn1cnc(Br)c1C1=CN(c2ncnc3[nH]cnc23)CCS1	enzyme activity	inhibitor	radiometric	50 nM	inhibition	21.5%
CSc1nc(C)c(-c2ccnc(Nc3ccc(N4CCOCC4)cc3)c2)[nH]1	enzyme activity	inhibitor	–	10 µM	inhibition	5%
CCN(CC)CCNC(=O)c1c(C)[nH]c(/C=C2\C(=O)Nc3ccc(F)cc32)c1C	enzyme activity	inhibitor	–	10 µM	inhibition	59%
O=C1Nc2ccc(Cl)cc2C1=Cc1cc(Cl)c(O)c(Cl)c1	cell-free assay	–	–	0.5 µM	remaining signal	101%
CC(C)(C)c1nc(-c2cccc(NS(=O)(=O)c3c(F)cccc3F)c2F)c(-c2ccnc(N)n2)s1	enzyme activity	inhibitor	radiometric	1 µM	remaining activity	95%
Cc1ccc(C(=O)NCc2ccsc2)cc1C#Cc1cn(C(C)C)c2ncnc(N)c12	enzyme activity	inhibitor	–	1 µM	activity vs control	103%
Nc1nc(NC2CCCCC2)sc1C(=O)c1ccccc1	enzyme activity	inhibitor	–	10 µM	remaining activity	97%
Cn1c2c(c3ccc(Cl)c(Cl)c31)C(C#N)C1(CCNCC1)NC2=O (racemic)	thermal stability	–	DSF	10 µM	ΔTm	3.3 °C
CCCOc1ccc([C@H]2[C@H](C(=O)O)[C@@H](c3ccc4c(c3)OCO4)CN2CC(=O)Nc2c(CC)cccc2CC)cc1	cell-free assay	–	competition with immobilised ligand	1 µM	remaining binding	100%
CNc1cccc2cc(C(=O)Nc3ccc(C(=O)O)cc3)c(=O)[nH]c12	enzyme activity	inhibitor	–	10 µM	inhibition	-8.1%
Cn1c2c(c3ccc(Cl)c(Cl)c31)C(C#N)C1(CCOCC1)NC2=O (stereo not drawn)	thermal stability	–	DSF	10 µM	ΔTm	0.1 °C
COc1cc(Cl)c(C(=O)N[C@@H](CN[C@H]2CC[C@@H](N)CC2)Cc2ccc(C#N)cc2)cc1-c1ccc(CN[C@H](C)c2ccc(C)cc2)o1	enzyme activity	inhibitor	–	1 µM	remaining activity	106%
CN(C)CCCn1cc(C2=C(c3c[nH]c4ccccc34)C(=O)NC2=O)c2ccccc21	cell-free assay	–	–	0.5 µM	remaining signal	72%
O=C(NCCCC1CCCCC1)c1ccc(CNC(=O)c2cnn(-c3ccccc3)c2C(F)(F)F)cc1	cell-free assay	–	competition with immobilised ligand	0.1 µM	remaining binding	100%
FC(F)(F)Oc1cccc(-c2cnc3ccc(-c4ccncc4)nn23)c1	enzyme activity	inhibitor	radiometric	5 µM	activity vs control	106%
